{"data": "Published values pooled from the literature", "cell line": "HCT-15", "observed": "cell growth or viability", "note": "Lines come from different studies, so protocols differ."}
{"SMILES": "COc1cccc(Oc2ccccc2NC(=O)CNC(=O)c2cccc3ccccc23)c1", "technique": "SRB", "time": "48 h", "endpoint": "GI50", "value": "129 nM"}
{"SMILES": "COc1cc(Nc2nccc(-c3cnn4nc(OC)ccc34)n2)cc(C(F)(F)F)c1", "technique": "ATP luminescence", "endpoint": "IC50", "value": "360 nM"}
{"SMILES": "CC(C)c1cccc(C(C)C)c1-n1ccn(-c2c(C(C)C)cccc2C(C)C)c1=[Se]", "technique": "MTT", "time": "72 h", "endpoint": "IC50", "value": "14800 nM"}
{"SMILES": "COc1ccc(C(=O)/C=C/c2ccc3c(c2)OCCO3)cc1S(N)(=O)=O", "technique": "SRB", "concentration": "10 µM", "endpoint": "inhibition", "value": "58%"}
{"SMILES": "O=C(O)CCCc1ccccc1", "technique": "MTT", "time": "72 h", "endpoint": "IC50", "value": "> 50000 nM"}
{"SMILES": "S=C([S][Au-][P+](CCCCCC[P+]([Au-][S]C(=S)n1cccn1)(c1ccccc1)c1ccccc1)(c1ccccc1)c1ccccc1)n1cccn1", "endpoint": "GI50", "value": "2880 nM"}
{"SMILES": "Cc1c(C)n(-c2c(C(C)C)cccc2C(C)C)c(=[Se])n1-c1c(C(C)C)cccc1C(C)C", "technique": "MTT", "time": "72 h", "endpoint": "IC50", "value": "16200 nM"}
{"SMILES": "CC(C)[C@H](N)c1nc2cc(-c3ccncc3F)sc2c(=O)[nH]1", "technique": "MTT", "endpoint": "IC50", "value": "301 nM"}
{"SMILES": "COc1ccc(C(=O)/C=C/c2cccc(Cl)c2Cl)cc1S(N)(=O)=O", "technique": "SRB", "time": "48 h", "endpoint": "GI50", "value": "1300 nM"}
{"SMILES": "COc1cccc2c1C(=O)c1c(O)c3c(c(O)c1C2=O)C[C@@](O)(C(=O)CO)C[C@@H]3O[C@H]1C[C@H](N)[C@H](O)[C@H](C)O1", "technique": "MTT", "time": "24 h", "endpoint": "IC50", "value": "6600 nM"}
{"SMILES": "[Se]=c1n(C23CC4CC(CC(C4)C2)C3)ccn1C12CC3CC(CC(C3)C1)C2", "technique": "MTT", "time": "72 h", "endpoint": "IC50", "value": "8300 nM"}
{"SMILES": "Cc1cc(C)n(C(=S)[S][Au][PH](CCCCCC[PH]([Au][S]C(=S)n2nc(C)cc2C)(c2ccccc2)c2ccccc2)(c2ccccc2)c2ccccc2)n1", "endpoint": "GI50", "value": "1120 nM"}
{"SMILES": "CC(C)C[C@H](NC(=O)[C@H](Cc1ccccc1)NC(=O)c1cnccn1)B(O)O", "technique": "ATP luminescence", "endpoint": "IC50", "value": "9.6 nM"}
